Compounds with a hit are over-represented: about 2.4% of the library has one in this group of screens.
SIAE primary: human SIAE inhibitors, primary screen, biochemical, fluorescence polarization, FP-Rh probe, 1536-well HTS | Sialate O-acetylesterase (Homo sapiens), Q9HAT2 | SIAE FP-Rh probe binding | inhibition, % at 9.66 µM | hit rate 0.69% among 370,000 | AID 1053197, 2014;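 active means inhibition above a cutoff: mean of compounds within the control limits plus 3 SD of those, cut at about 17% in these data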;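 further: 0% = plate median of compound wells and 100% = probe without SIAE protein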
Target sequence (Q9HAT2 whole entry, looked up): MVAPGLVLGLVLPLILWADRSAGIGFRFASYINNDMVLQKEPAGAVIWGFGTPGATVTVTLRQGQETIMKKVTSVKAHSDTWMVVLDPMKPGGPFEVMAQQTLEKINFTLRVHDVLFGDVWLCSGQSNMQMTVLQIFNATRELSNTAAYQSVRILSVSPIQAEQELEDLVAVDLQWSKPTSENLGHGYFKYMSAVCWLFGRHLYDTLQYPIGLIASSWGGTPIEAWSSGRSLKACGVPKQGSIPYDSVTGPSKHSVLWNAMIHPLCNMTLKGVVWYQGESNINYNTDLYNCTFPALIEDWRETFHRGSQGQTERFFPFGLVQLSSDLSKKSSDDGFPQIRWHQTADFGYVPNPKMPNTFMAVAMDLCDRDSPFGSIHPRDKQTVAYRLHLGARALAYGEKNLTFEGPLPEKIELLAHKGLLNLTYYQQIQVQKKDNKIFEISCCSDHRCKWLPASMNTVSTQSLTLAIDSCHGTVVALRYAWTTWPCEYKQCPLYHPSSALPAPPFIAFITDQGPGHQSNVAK
PRMT1 inh: PRMT1 methyltransferase inhibitors, primary screen, biochemical, fluorescence polarization. Protein arginine N-methyltransferase 1 (Homo sapiens), Q99873. recombinant PRMT1, activity-based probe fluorescence polarization. inhibition, % at 2.79 µM. hit rate 1.3% among 370,000;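 active means inhibition above about 21% made by adding two undisclosed values, limit read from the data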
JMJD2C inh: inhibitors of GASC-1 histone demethylase, primary screen, biochemical, fluorescence, DELFIA europium | Lysine-specific demethylase 4C (Homo sapiens), Q9H3R0 | GST-JMJD2C(1-420) H3K9me3 demethylation | inhibition, % at 2.35 µM | hit rate 0.069% among 330,000 | AID 2099, 2009;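 active means more than half of a compound's replicate wells show inhibition beyond 50%, single wells judged on their own value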;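 further: signal counts dimethyl H3K9 product captured on neutravidin plate; 0% = median of DMSO wells and 100% = 0.3 times that DMSO median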
ABHD4 inh: ABHD4 inhibitors, primary screen, biochemical, fluorescence polarization, mouse; purified mABHD4, FP-Rh probe fluorescence polarization; inhibition, % at 8.92 µM; hit rate 0.54% among 370,000; AID 720543, 2013;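 active means inhibition exceeding the mean over every tested compound plus 3 SD, cut at about 30% in these data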;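 further: 0% = plate median of compound wells and 100% = S159A mutant with DMSO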
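system = mouse ABHD4 enzyme, wild type | medium = HEPES pH 7.0, NaCl, Pluronic buffer | also added = FP-Rh probe | incubation = Enzyme–compound pre-incubation 45 min, then probe 60 min, both 25 °C | technique = fluorescence polarization, excitation 525 nm, emission 598 nm, BODIPY TMR filters | controls = S159A mutant high control, sample median low control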
HTRA1 inhibitor: HTRA1 serine protease inhibitors, primary screen, biochemical, fluorescence polarization, HTS | Q92743 | recombinant HTRA1, FP-rhodamine activity-based probe | inhibition, % at 5.96 µM | hit rate 0.5% among 340,000; in the data active means inhibition above about 36%;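 further: 0% = enzyme with DMSO and 100% = wells lacking enzyme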
HTRA1 inh conf: HTRA1 protease inhibitors, retest, confirmation, biochemical, fluorescence polarization. shares compounds with HTRA1 inhibitor. hit rate 66% among 1,600. AID 540248, 2011. inhibition, % at 5.96 µM. recombinant HTRA1, FP-rhodamine activity-based probe;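 active means mean inhibition over three repeats above a set limit taken from the earlier primary screen, cut at about 37% in these data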;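 further: 0% = HTRA1 with DMSO and 100% = wells lacking HTRA1; inhibitors block probe binding so polarization drops and inhibition rises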
Numbers without * were called inactive; . = no result given.

SMILES | SIAE primary | PRMT1 inh | JMJD2C inh | ABHD4 inh | HTRA1 inhibitor | HTRA1 inh conf
Cc1ccc(NCc2ccccc2O)cc1 | 1.2 | 0.2 | 0.7 | -9.8 | 4.4 | .
CCOC(=O)C1CCN(C(=O)C(C)(C)NC(=O)Nc2ccc(C(F)(F)F)cc2Cl)CC1 | -8.2 | -0.8 | . | -7.9 | . | .
O=c1cc(-c2ccc(O)c(O)c2)oc2cc(O)cc(O)c12 | 3.3 | 3.6 | -3.8 | 25.7 | 50.0* | 66.7*
CN1CCN(c2cc(-c3cc(O)c4ncccc4c3)ccn2)CC1 | 3.8 | 0.9 | -17.1 | 19.2 | 47.4* | 61.8*
Cc1c(N=C2C=CC(=O)c3ccccc32)c(=O)n(-c2ccccc2)n1C | 7.5 | 7.2 | -7.1 | 9.5 | 36.9* | 33.5
C[C@@H]1CN([C@H](C)CO)C(=O)c2cc(C3=CCCCC3)cnc2O[C@@H]1CN(C)Cc1ccccc1C(=O)O | 14.2 | -1.9 | . | 2.8 | 4.1 | .
COc1ccc(S[C@]2(C(=O)NCCCN(C)C)CC(=O)N[C@@H]2c2ccc(OC)cc2)cc1 | 3.1 | 5.0 | . | 3.2 | . | .
N#Cc1cc(N2CCCCC2)c([N+](=O)[O-])cc1C#N | -1.6 | -1.3 | 14.0 | 5.4 | 1.1 | .
Oc1c(CNc2ccccc2)cc(COCc2ccccc2)c2cccnc12 | 19.2* | -3.3 | . | 8.1 | 49.1* | 15.0
CCOC(=O)C1=C(CS(=O)(=O)c2ccc(F)cc2)NC(=O)NC1c1ccc(O)c(O)c1 (stereo not drawn) | 5.4 | 2.4 | -3.1 | 9.9 | 47.8* | 51.6*
CCC1=NN(C(=O)c2ccccc2O)C(O)(c2ccccc2)C1 (stereo not drawn) | 15.7 | 13.3 | 3.1 | 12.8 | 54.4* | 65.2*
CCOC(=O)N1CCN(S(=O)(=O)c2ccc(C(=O)NNc3nc4c(C)cccc4s3)cc2)CC1 | 10.7 | 9.3 | 44.2 | 23.0 | 47.6* | 168.4*
Nc1c(Cl)ncnc1N/N=C/c1ccc2ccccc2n1 | 5.2 | 3.4 | 6.2 | 27.3 | 79.4* | 72.0*
CC(C)c1ccc(NC(=O)Nc2cc3sccc3n2C)cc1 | -2.6 | 9.6 | -7.4 | 18.0 | 46.8* | 9.1
NC(=O)C1=C(N=C2CCCCC2)CCCC1 | 6.4 | -0.1 | . | 2.1 | 4.2 | .
O=C(NN=C1CCN(Cc2ccccc2)CC1)c1cc(Br)ccc1O | 11.1 | 0.1 | -3.6 | 8.8 | 39.6* | 12.6
CCCNC(=O)C1(C)CCCN(C(=O)c2ccc(F)cc2Cl)C1 (stereo not drawn) | -1.9 | -0.5 | . | 1.0 | . | .
O=C1C(Nc2ccccc2)=C/C(=N/S(=O)(=O)c2cccs2)c2ccccc21 | . | . | 0.9 | . | 63.4* | 62.1*
CCOC(=O)N1CCN(S(=O)(=O)c2ccc(C(=O)NNc3nc4ccc(Cl)cc4s3)cc2)CC1 | . | . | -18.0 | . | 51.0* | 77.6*
CCOc1cccc(/C=N/NC(=S)Nc2ccccc2[N+](=O)[O-])c1O | 7.3 | 0.1 | -7.9 | 26.6 | 54.1* | 51.1*
Clc1ccc(-c2nnc(Sc3nc4ccccc4o3)c3ccccc23)cc1 | -1.3 | -3.7 | -14.5 | -4.3 | 137.1* | -4.5
CCCCCCC12Cc3cc(OC)c(OC)cc3C(O1)C1=C(O2)C(C)(C)CCC1=O (stereo not drawn) | 11.0 | -0.3 | . | 8.8 | . | .
CC(=O)N1CCCN(C(=O)CCn2nnc3ccccc32)CC1 | 4.1 | -0.6 | . | 11.6 | . | .
CC(=O)O[C@H]1[C@@H](O)[C@H](O)[C@H](Oc2c(O)c(C)c3c4c2[C@@H](C)CC[C@@H]4[C@@H](C)C[C@@H]3C=C(C)C)O[C@H]1C | 5.9 | 1.4 | . | 6.2 | . | .
Cc1cccc(NC(=O)CSc2nnc(-c3ccco3)c(-c3ccco3)n2)c1C | . | . | 16.5 | . | 49.9* | 13.8
SMILES | SIAE primary | PRMT1 inh | JMJD2C inh | ABHD4 inh | HTRA1 inhibitor | HTRA1 inh conf
CCOc1cccc(CNc2ccc(O)cc2)c1OCc1ccc(Cl)cc1Cl | 31.8* | 15.1 | 12.0 | 66.1* | 60.4* | 28.8
O=C(N[C@H](Cc1ccccc1)C(=O)NCc1ccccn1)[C@H]1O[C@@H](n2ccc(=O)[nH]c2=O)[C@H](O)[C@@H]1O | -3.4 | -1.0 | . | -0.8 | . | .
COc1cccc2c1C(=O)c1c(O)c3c(c(O)c1C2=O)C[C@@](O)(C(=O)CO)C[C@@H]3O[C@H]1C[C@H](N)[C@H](O)[C@H](C)O1 | 39.3* | 128.8* | -24.2 | 52.0* | 63.0* | 67.0*
CCCN1C(=O)C(=O)N(CC(=O)N2c3ccccc3NC(=O)CC2C)C1=O (stereo not drawn) | -1.2 | -5.4 | . | -2.0 | 8.8 | .
CCN(CC)CCCOc1nc(C)nc2c1oc1ccccc12 | -3.3 | 2.0 | . | 0.5 | 4.2 | .
O=C(Nc1cccc(Cl)c1)OCCN1CCCC12CCC(c1ccccc1)CC2 (stereo not drawn) | 6.2 | -0.1 | . | 5.9 | . | .
CC(C)(C)NC(=O)C(c1cccnc1)N(C(=O)c1cnc[nH]1)c1ccc(C(C)(C)C)cc1 (stereo not drawn) | -0.7 | -4.0 | . | -2.1 | . | .
Oc1cccc2ccc(/C=C/c3ccccc3Cl)nc12 | -1.4 | -2.2 | 2.5 | 1.4 | 46.2* | 57.3*
Oc1ccc(CN2CCCc3ccccc32)c2cccnc12 | . | . | 0.1 | . | 39.4* | 35.1
CCN(CC)S(=O)(=O)c1cc(OC)ccc1N=Nc1ccc(O)c2ncccc12 | 15.2 | -4.8 | 12.7 | 21.8 | 62.6* | 68.7*
Cc1ccc(SCCc2cc[n+](CC(=O)c3ccccc3)cc2)cc1 | 2.6 | 6.7 | -24.0 | 9.4 | 14.6 | .
CCCN(C)C1CN(Cc2cn(Cc3cccc(Cl)c3)nn2)S(=O)(=O)C1 (stereo not drawn) | -1.7 | 1.3 | . | 0.0 | . | .
CCOc1ccccc1/C=C/c1nc2ccccc2[nH]c1=O | 1.3 | -3.5 | 15.7 | 5.7 | 39.7* | -7.7
O=C(NCCc1ccccc1)c1ccc2nc(-c3ccco3)c(-c3ccco3)nc2c1 | . | . | 4.1 | . | 47.2* | 10.1
Cc1nc2sc(C(N)=O)c(N)c2c2c1CCCC2 | 4.6 | 0.8 | 7.5 | 1.2 | 5.2 | .
CC(C)C(=O)NC(c1ccccc1)c1cc([N+](=O)[O-])c2cccnc2c1O (stereo not drawn) | 5.0 | -1.5 | 10.6 | 15.2 | 39.1* | 46.2*
COc1ccccc1N1CCN(Cc2ccc(O)c3ncccc23)CC1 | 4.8 | -6.2 | -23.6 | 6.3 | 44.9* | 52.5*
Cc1ccc(OCc2nnc(SCC(=O)Nc3ccc(S(N)(=O)=O)cc3)n2-c2ccc(Cl)cc2)cc1 | 12.1 | -7.5 | . | 0.4 | . | .
O=C(NNc1ccc(C(F)(F)F)cc1[N+](=O)[O-])c1ccc(NS(=O)(=O)c2ccc(F)cc2)cc1 | 13.0 | 12.3 | 12.6 | 11.9 | 37.8* | 36.1
O=C(Nc1ccc(OC(F)(F)F)cc1)Nc1c(-c2ccc(F)cc2)nc2ncccn12 | -3.0 | 4.1 | . | 2.8 | . | .
c1ccc(-c2nc3cc4ccccc4cc3[nH]2)nc1 | 15.0 | -2.5 | -16.2 | 7.3 | 55.1* | 60.1*

Compound activity deposited in PubChem by several laboratories.
